In ChEMBL document CHEMBL5620402, “Development of submicromolar 17β-HSD10 inhibitors and their in vitro and in vivo evaluation” (Eur J Med Chem, 2023):

Legend:
[1] = molecular target: T1, Citrate synthase, mitochondrial (Sus scrofa) (UniProt P00889); assay: Inhibition of pig brain mitochondrial citrate synthase assessed as activity at 50 uM by DTNB method (reference value: 100 + /- 5.5%); design: scale not given: the % may be the effect or the level left; settings: Mitochondria
T1 sequence (whole entry): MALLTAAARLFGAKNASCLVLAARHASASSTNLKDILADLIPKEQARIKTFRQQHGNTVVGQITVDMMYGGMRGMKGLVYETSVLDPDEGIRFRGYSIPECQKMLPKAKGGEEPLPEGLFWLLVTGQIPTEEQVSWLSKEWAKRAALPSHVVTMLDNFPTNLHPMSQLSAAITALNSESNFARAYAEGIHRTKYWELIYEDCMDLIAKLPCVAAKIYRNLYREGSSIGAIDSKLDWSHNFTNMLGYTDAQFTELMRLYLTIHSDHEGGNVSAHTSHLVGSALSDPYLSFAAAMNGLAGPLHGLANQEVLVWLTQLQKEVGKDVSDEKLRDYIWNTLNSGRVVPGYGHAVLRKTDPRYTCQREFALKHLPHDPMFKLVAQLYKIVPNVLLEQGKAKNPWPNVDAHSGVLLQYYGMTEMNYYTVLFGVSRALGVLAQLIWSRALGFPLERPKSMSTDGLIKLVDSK

HEK293 [2] = assay: Cytotoxicity against human HEK293 cells assessed as change in ATP level at 1 uM measured after 48 hrs by CellTiter-Glo assay; assay type: toxicity, cell-based; settings: hek293, 48 h
Outline: (§1)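 HEK293 or SH-SY5Y cells in DMEM with 10% FBS, 2 mM glutamine and NEAA were seeded at 7,500 cells per well and grown 24 h. They were then exposed to 1 or 10 μM compound (final 1% DMSO) for 48 h. ATP was read by CellTiter-Glo luminescence after CellTox Green, normalised to 1% DMSO and 100 μM valinomycin controls. At least two experiments in tetraplicate.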

[3] = molecular target: T2, 3-hydroxyacyl-CoA dehydrogenase type-2 (Homo sapiens) (UniProt Q99714); assay: Inhibition of recombinant 17beta-HSD10 (unknown origin) expressed in Escherichia coli BL21 (DE3) assessed as residual activity at 1 uM using acetoacetyl-CoA as substrate by SAAC method relative to control
T2 sequence (whole entry): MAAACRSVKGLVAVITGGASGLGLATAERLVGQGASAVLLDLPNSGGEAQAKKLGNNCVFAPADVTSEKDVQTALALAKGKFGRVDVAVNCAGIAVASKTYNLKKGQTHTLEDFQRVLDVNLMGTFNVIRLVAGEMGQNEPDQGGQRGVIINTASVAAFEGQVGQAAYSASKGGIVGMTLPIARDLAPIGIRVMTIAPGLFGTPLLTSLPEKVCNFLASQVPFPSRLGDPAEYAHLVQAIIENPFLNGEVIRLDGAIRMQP
Outline: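 Recombinant 17β-HSD10 from E. coli BL21(DE3), 0.15 μg, was mixed with 320 μmol/L NADH in Tris-HCl pH 7.4 assay buffer. It was preincubated 5 min at 37 °C with 1 or 10 μM inhibitor or vehicle, then 320 μmol/L acetoacetyl-CoA was added. A340 was followed for 5 min. Residual activity is % of control, triplicate mean ± SD, with t-test versus control.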

[4] = Cmax in male albino Wistar rat brain at 60 mg/kg, po measured upto 1440 mins by HPLC-MS analysis; assay type: ADME, organism-based
Outline: (§2)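 Oral gavage via blunt needle into the stomach of male wild-type rats. Dose was 60 mg/kg from a 16 mM solution in 10% NMP, 25% Kolliphor EL and 65% saline. Rats were sacrificed at 15 time-points from 5 to 1440 min, 3 per point. Plasma and brain were analysed by HPLC-MS with non-compartmental analysis; values are mean ± SE of three.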

[5] = AUC (0 to 1440 mins) in male albino Wistar rat brain at 60 mg/kg, po measured upto 1440 mins by HPLC-MS analysis; assay type: ADME, organism-based; settings: in vivo, 24 h; outline: as §2
[6] = AUC (0 to 1440 mins) in male albino Wistar rat plasma at 60 mg/kg, po measured upto 1440 mins by HPLC-MS analysis; assay type: ADME, organism-based; settings: in vivo, 24 h; outline: as §2
[7] = Partition coefficient between Water and Octanol, logP of the compound by UHPLC-DAD-MS analysis; settings: pH 7.4
[8] = Tmax in male albino Wistar rat brain at 60 mg/kg, po measured upto 1440 mins by HPLC-MS analysis; assay type: ADME, organism-based; outline: as §2
[9] = molecular target: T3, Amine oxidase [flavin-containing] B (Sus scrofa, UniProt Q6PLK3); assay: Inhibition of pig brain mitochondrial MAO-B using [14C]PEA as substrate incubated for 60 mins by liquid scintillation counting analysis; assay type: mitochondria, Mitochondria
T3 sequence (Q6PLK3 whole entry): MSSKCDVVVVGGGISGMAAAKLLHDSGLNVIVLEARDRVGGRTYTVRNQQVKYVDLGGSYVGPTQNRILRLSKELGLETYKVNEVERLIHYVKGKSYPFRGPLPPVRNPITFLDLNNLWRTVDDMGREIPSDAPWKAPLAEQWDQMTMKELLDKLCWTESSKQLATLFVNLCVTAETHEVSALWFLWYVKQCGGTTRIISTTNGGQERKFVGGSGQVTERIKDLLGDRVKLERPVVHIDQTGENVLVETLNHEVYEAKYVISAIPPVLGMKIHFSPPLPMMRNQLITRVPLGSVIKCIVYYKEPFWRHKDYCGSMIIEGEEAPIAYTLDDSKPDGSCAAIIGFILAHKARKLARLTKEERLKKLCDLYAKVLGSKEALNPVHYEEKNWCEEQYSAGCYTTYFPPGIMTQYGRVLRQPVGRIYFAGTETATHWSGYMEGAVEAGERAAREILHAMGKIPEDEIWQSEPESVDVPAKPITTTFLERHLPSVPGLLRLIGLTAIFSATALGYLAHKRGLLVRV
Outline: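 Pig brain mitochondria were preincubated with drug at 5–7 concentrations (1–1000 μM) for 60 min at 37 °C. Radiolabelled substrate was then added: [3H]5-HT for MAO-A (20 min) or [14C]PEA for MAO-B (1 min). The aldehyde product was counted by liquid scintillation. IC50 came from four-parameter logistic fits; mean ± SE of ≥2 runs.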

SH-SY5Y = assay: Cytotoxicity against human SH-SY5Y cells assessed as change in ATP level at 10 uM measured after 48 hrs by CellTiter-Glo assay; assay type: toxicity, cell-based; outline: as §1
[10] = PBS buffer - Octanol distribution coefficient, logD of the compound at pH 7.4 by UHPLC-DAD-MS analysis; assay type: physicochemical
Outline: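 Compound (0.25 mg) was put into 500 μL of a 1:1 water–octanol (logP) or PBS pH 7.4–octanol (logD) mixture. Samples were shaken 30 min and centrifuged 10 min at 10,000 rcf. Each phase was quantified by UHPLC-DAD-MS against calibration lines.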

HEK293 [11] = assay: Cytotoxicity against human HEK293 cells assessed as change in ATP level at 10 uM measured after 48 hrs by CellTiter-Glo assay; assay type: toxicity, cell-based; settings: hek293, 48 h; outline: as §1
Sus scrofa = species on record: Sus scrofa; assay: Inhibition of pig brain mitochondrial Complex II and III assessed as antimycin A-sensitive rate of cytochrome c reduction upon addition of succinate by measuring activity by spectrophotometric ally method (reference value: 100 + /- 5.6%); design: scale not given: the % may be the effect or the level left; settings: Mitochondria

O=C(Nc1ccc(O)c(Cl)c1)Nc1nc2ccc(C(=O)O)cc2s1
Activity [1]: 100% | Activity (HEK293 [2]): Non-Toxic | Activity [3]: 50% | Cmax [4]: 0.154 nM | AUC [5]: 20135 pmol·min | AUC [6]: 212993 pmol·min | logP [7]: 1.19 | Tmax [8]: 40 min | IC50 ([9]; read-out: IC50): 81 µM | Activity (SH-SY5Y): Non-Toxic | logD [10]: 0.75 | Activity (HEK293 [11]): Non-Toxic

COc1ccc2nc(NC(=O)Nc3ccc(O)c(C(F)(F)F)c3)sc2c1
Activity [1]: 92.7% | Activity (HEK293 [2]): Non-Toxic | Activity [3]: 39.8% | logP [7]: 4.28 | Activity (Sus scrofa): 52.2% | IC50 [9]: Not Active | Activity (SH-SY5Y): Toxic | logD [10]: 5.06 | Activity (HEK293 [11]): Non-Toxic

CC(=O)Nc1ccc2nc(NC(=O)Nc3ccc(O)c(Cl)c3)sc2c1
Activity [1]: 99.9% | Activity (HEK293 [2]): Non-Toxic | Activity [3]: 49.5% | Cmax [4]: 0.206 nM | AUC [5]: 15749 pmol·min | AUC [6]: 1431047 pmol·min | logP [7]: 3.66 | Tmax [8]: 35 min | Activity (Sus scrofa): 97.4% | IC50 ([9]; read-out: IC50): 120 µM | Activity (SH-SY5Y): Non-Toxic | logD [10]: 3.35 | Activity (HEK293 [11]): Non-Toxic

NC(=O)c1ccc2nc(NC(=O)Nc3ccc(O)c(Cl)c3)sc2c1
Activity [1]: 94.4% | Activity (HEK293 [2]): Non-Toxic | Activity [3]: 50% | logP [7]: 3.32 | Activity (Sus scrofa): 99.7% | IC50 ([9]; read-out: IC50): 84 µM | Activity (SH-SY5Y): Non-Toxic | logD [10]: 3.34 | Activity (HEK293 [11]): Non-Toxic
